Assay results published in ChEMBL document CHEMBL2384957, “Synthesis and antimicrobical evaluation of a novel class of 1,3,4-thiadiazole: derivatives bearing 1,2,4-triazolo[1,5-a]pyrimidine moiety” (2013).
Converted amounts (≈) assume the structure as drawn.

Assays:
Type in all cases: functional
[1] = Antifungal activity against Physalospora pyricola assessed as inhibition of mycelia elongation rate at 50 ppm after 48 hrs relative to control; settings: Botryosphaeria berengeriana
Procedure, shortened: (§1)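 This was a mycelial growth assay on potato glucose agar. Samples were dissolved in DMF at 500 mg/L (stock), and 1 part solution was mixed with 9 parts thawed medium at 50 °C before plating. Solidified plates were inoculated with a 4 mm mycelium disk, inverted and incubated at 28 °C for 48 h. Medium without sample served as blank. Mycelial elongation radius was measured, in triplicate.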

Bacillus spizizenii = test: Antibacterial activity against Bacillus subtilis ATCC 6633 assessed as growth inhibition after 24 hrs by two-fold serial dilution method; settings: ATCC 6633, 24 h
Procedure, shortened: (§2)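 MICs were determined by two-fold serial dilution in nutrient broth, following CLSI. The inoculum came from 24 h bacterial cultures on nutrient agar at 37 ± 1 °C and was adjusted in sterile saline to 1×10⁴–10⁵ CFU/mL. Tubes were incubated at 37 ± 1 °C. MIC was read visually after 24 h, with kanamycin as the reference standard.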

Rhizoctonia solani = test: Antifungal activity against Rhizoctonia solani assessed as inhibition of mycelia elongation rate at 50 ppm after 48 hrs relative to control; procedure, shortened: as §1
Escherichia coli = test: Antibacterial activity against Escherichia coli ATCC 35218 assessed as growth inhibition after 24 hrs by two-fold serial dilution method; settings: ATCC 35218, 24 h; procedure, shortened: as §2
Staphylococcus aureus = test: Antibacterial activity against Staphylococcus aureus ATCC 6538 assessed as growth inhibition after 24 hrs by two-fold serial dilution method; settings: ATCC 6538, 24 h; procedure, shortened: as §2
Pseudomonas fluorescens = test: Antibacterial activity against Pseudomonas fluorescens ATCC 13525 assessed as growth inhibition after 24 hrs by two-fold serial dilution method; settings: ATCC 13525, 24 h; procedure, shortened: as §2
[2] = Antifungal activity against Gibberella saubinettii assessed as inhibition of mycelia elongation rate at 50 ppm after 48 hrs relative to control; settings: Fusarium graminearum
Procedure, shortened: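 Poisoned-agar mycelial growth test: sample dissolved in DMF at 500 mg/L, 1 mL mixed into 9 mL thawed potato glucose agar at 50 °C and poured into plates. A 4 mm mycelium disk was placed on each plate, inverted, incubated 28 °C for 48 h. Mycelial elongation radius (mm) measured against a sample-free medium blank; three replicates.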

Fusarium oxysporum = test: Antifungal activity against Fusarium oxysporum assessed as inhibition of mycelia elongation rate at 50 ppm after 48 hrs relative to control; procedure, shortened: as §1
Cercospora beticola = test: Antifungal activity against Cercospora beticola assessed as inhibition of mycelia elongation rate at 50 ppm after 48 hrs relative to control; procedure, shortened: as §1

SMILES | inhibition [1] [%] | MIC (Bacillus spizizenii) [µg/mL] | inhibition at 50 ppm (Rhizoctonia solani) [%] | MIC (Escherichia coli) [µg/mL] | MIC (Staphylococcus aureus) [µg/mL] | MIC (Pseudomonas fluorescens) [µg/mL] | inhibition [2] [%] | inhibition at 50 ppm (Fusarium oxysporum) [%] | inhibition at 50 ppm (Cercospora beticola) [%]
Cc1cc(C)n2nc(SCc3nnc(SCc4ccccc4F)s3)nc2n1 | 78 | > 100 | 68 | 12.5 (≈ 29.9 µM) | > 100 | 25 (≈ 59.7 µM) | 45 | 55 | 39
COc1cccc(CSc2nnc(CSc3nc4nc(C)cc(C)n4n3)s2)c1 | 69 | 50 (≈ 116 µM) | 49 | 25 (≈ 58.1 µM) | 12.5 (≈ 29 µM) | > 100 | 67 | 44 | 62
Cc1ccc(CSc2nnc(CSc3nc4nc(C)cc(C)n4n3)s2)cc1 | 74 | > 100 | 57 | 12.5 (≈ 30.2 µM) | > 100 | 50 (≈ 121 µM) | 32 | 65 | 38
Cc1cc(C)n2nc(SCc3nnc(SCc4cccc(Cl)c4)s3)nc2n1 | 66 | 50 (≈ 115 µM) | 53 | 25 (≈ 57.5 µM) | > 100 | 100 (≈ 230 µM) | 15 | 57 | 57
Cc1cccc(CSc2nnc(CSc3nc4nc(C)cc(C)n4n3)s2)c1 | 72 | > 100 | 54 | 12.5 (≈ 30.2 µM) | > 100 | 50 (≈ 121 µM) | 45 | 55 | 43
COC(=O)Nc1nc2ccccc2[nH]1 [CARBENDAZIM] | 74 |  | 62 |  |  |  | 75 | 48 | 66
Cc1cc(C)n2nc(SCc3nnc(SCc4ccccc4C)s3)nc2n1 | 73 | > 100 | 55 | 12.5 (≈ 30.2 µM) | > 100 | 25 (≈ 60.3 µM) | 48 | 50 | 36
Cc1cc(C)n2nc(SCc3nnc(SCc4cc(F)cc(F)c4)s3)nc2n1 | 68 | 50 (≈ 115 µM) | 75 | 25 (≈ 57.3 µM) | > 100 | 12.5 (≈ 28.6 µM) | 41 | 38 | 61
Cc1cc(C)n2nc(SCc3nnc(SCc4ccc(F)cc4)s3)nc2n1 | 79 | 50 (≈ 119 µM) | 55 | 12.5 (≈ 29.9 µM) | > 100 | 50 (≈ 119 µM) | 18 | 42 | 60
OCC1=C[C@H](N[C@H]2C[C@H](CO)[C@@H](O[C@@H]3O[C@H](CO)[C@@H](O)[C@H](O)[C@H]3O)[C@H](O)[C@H]2O)[C@H](O)[C@@H](O)[C@@H]1O [VALIDAMYCIN] | 47 |  | 75 |  |  |  | 37 | 35 | 42
C=Cc1ccc(CSc2nnc(CSc3nc4nc(C)cc(C)n4n3)s2)cc1 | 72 | 50 (≈ 117 µM) | 50 | 12.5 (≈ 29.3 µM) | 12.5 (≈ 29.3 µM) | 100 (≈ 234 µM) | 78 | 42 | 54
CC(C)(C)C(=O)C(Oc1ccc(Cl)cc1)n1cncn1 (stereo unspecified) [TRIADIMEFON] | 55 |  | 40 |  |  |  | 81 | 37 | 35
